Drawing on ChEMBL document CHEMBL2163218, “Design, synthesis, and biological and structural evaluations of novel HIV-1 protease inhibitors to combat drug resistance” (J Med Chem, 2012), this text covers EC50 and Ki for 36 molecules.

Usually EC50 stands for the concentration that produces a half-maximal response. As a reminder, the Ki is a measure of affinity in units of concentration, obtained from inhibition or displacement. A low value points to higher affinity.

For assay [1], the system named is Human immunodeficiency virus 1. Kind of assay: Antiviral activity against multidrug resistant HIV1 MDR1 containing protease M46I, I54V, V82A and L90M mutant infected in HEK293 cells assessed as reduction in viral replication incubated for 48 hrs by luciferase reporter based assay. It is filed as functional, organism-based. Conditions: Human immunodeficiency virus 1, MDR1, HEK293, 48 h. For orientation: In a reporter assay the amount or activity of a reporter protein is the signal.

The test system of assay [2] is Human immunodeficiency virus 1. Nature of the assay: Antiviral activity against multidrug resistant HIV1 MDRC4 infected in HEK293 cells assessed as reduction in viral replication incubated for 48 hrs by luciferase reporter based assay. It is filed as functional, organism-based. Particulars: Human immunodeficiency virus 1, MDRC4, HEK293, 48 h.
Assay [3] relates to Human immunodeficiency virus 1. Nature of the assay: Antiviral activity against wild type HIV1 clade C isolated form HIV1 patient infected in HEK293 cells assessed as reduction in viral replication incubated for 48 hrs by luciferase reporter based assay. Conditions: Human immunodeficiency virus 1, clade C, HEK293, 48 h. It counts as functional, organism-based.
Assay [4] has as its system Human immunodeficiency virus 1. Nature of the assay: Antiviral activity against wild type HIV1 clade B isolated form HIV1 patient infected in HEK293 cells assessed as reduction in viral replication incubated for 48 hrs by luciferase reporter based assay. It counts as functional, organism-based. Conditions: Human immunodeficiency virus 1, clade B, HEK293, 48 h.
Assay [5] has as its system Human immunodeficiency virus 1. Nature of the assay: Antiviral activity against wild type HIV1 clade A isolated form HIV1 patient infected in HEK293 cells assessed as reduction in viral replication incubated for 48 hrs by luciferase reporter based assay. It counts as functional, organism-based. Particulars: Human immunodeficiency virus 1, clade A, HEK293, 48 h.
The test system of assay [6] is Human immunodeficiency virus 1. Nature of the assay: Antiviral activity against wild type HIV1 infected in HEK293 cells assessed as reduction in viral replication incubated for 48 hrs by luciferase reporter based assay. It is filed as functional, organism-based. Particulars: Human immunodeficiency virus 1, HEK293, 48 h.
Assay [7] addresses Protease (Human immunodeficiency virus 1, UniProt Q9YQ12). Kind of assay: Inhibition of wild type HIV1 protease by FRET assay. In a few lines: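 Recombinant HIV-1 protease Q7K, desalted into 20 mM sodium acetate pH 5, apparent concentration ~50 nM (UV 280 nm). Inhibitors in DMSO, 12 concentrations, added with protease to buffer pH 4.7 (0.1 M NaOAc, 1 M NaCl, 1 mM EDTA, 1 mM DTT, 2% DMSO, 1 mg/mL BSA). Cleavage started by injecting EDANS/DABCYL peptide substrate. Ki from initial velocities fitted to the Morrison equation.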

Chain of Protease (Q9YQ12 whole entry): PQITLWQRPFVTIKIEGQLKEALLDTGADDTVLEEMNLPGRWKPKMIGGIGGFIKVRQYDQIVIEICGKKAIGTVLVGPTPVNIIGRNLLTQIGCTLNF

Regarding `CCCCCN(C[C@@H](O)[C@H](Cc1ccccc1)NC(=O)OCCNC(=O)C(Cl)Cl)S(=O)(=O)c1ccc2ncsc2c1`, the EC50 was 254 nM in assay [1]; 285 nM in assay [2]; 67 nM in assay [3]; 30.3 nM in assay [4]; 79.2 nM in assay [5]; 38.3 nM in assay [6].

`CC[C@H](C)CN(C[C@@H](O)[C@H](Cc1ccccc1)NC(=O)OC[C@@H](C)C(=O)OC)S(=O)(=O)c1ccc2ncsc2c1` came in with a Ki in assay [7] of 1.39 nM. That is a single-digit nanomolar value.

Regarding `CC[C@H](C)CN(C[C@@H](O)[C@H](Cc1ccccc1)NC(=O)OCCNC(=O)OC(C)(C)C)S(=O)(=O)c1ccc(OC)cc1`, the Ki in assay [7] stood at 2.01 nM.

Regarding `CCCCCN(C[C@@H](O)[C@H](Cc1ccccc1)NC(=O)O[C@@H]1CCOC1=O)S(=O)(=O)c1ccc(OC)cc1`, in assay [7], the affinity corresponds to a Ki of 65.9 nM. This Ki is about 33-fold higher than that of the molecule before.

As to `CC[C@H](C)CN(C[C@@H](O)[C@H](Cc1ccccc1)NC(=O)OCCN1CCNC1=O)S(=O)(=O)c1ccc(OC)cc1`, the EC50 turned out to be 113 nM in assay [1]; 132 nM in assay [2]; 135 nM in assay [3]; 57.3 nM in assay [4]; 95.4 nM in assay [5]; 84.4 nM in assay [6].

With `CC[C@H](C)CN(C[C@@H](O)[C@H](Cc1ccccc1)NC(=O)OC[C@@H](C)C(=O)OC)S(=O)(=O)c1ccc(OC)cc1`, the EC50 turned out to be 41.8 nM in assay [1]; 56 nM in assay [2]; 36.3 nM in assay [3]; 20.6 nM in assay [4]; 24.9 nM in assay [5]; 30.9 nM in assay [6].

In the case of `CC[C@H](C)CN(C[C@@H](O)[C@H](Cc1ccccc1)NC(=O)OCCNC(=O)C(Cl)Cl)S(=O)(=O)c1ccc2ncsc2c1`, the EC50 in assay [1] is 144 nM; in assay [2], 189 nM; in assay [3], 88 nM; in assay [4], 28.6 nM; in assay [5], 64.1 nM; in assay [6], 43 nM.

Consider `CCCCCN(C[C@@H](O)[C@H](Cc1ccccc1)NC(=O)OCCN1CCNC1=O)S(=O)(=O)c1ccc2ncsc2c1`, for which the Ki in assay [7] came to 0.217 nM. Moreover, the EC50 in assay [1] stood at 237 nM; in assay [2] it was 274 nM; in assay [3], 130 nM; in assay [4], 53.9 nM; in assay [5] it was 99.7 nM; in assay [6] it was 83.8 nM.

`CCCCCN(C[C@@H](O)[C@H](Cc1ccccc1)NC(=O)O[C@H](C)CC(=O)OC)S(=O)(=O)c1ccc(OC)cc1` came in with a Ki in assay [7] of 17.2 nM.

On to `CC[C@H](C)CN(C[C@@H](O)[C@H](Cc1ccccc1)NC(=O)OC[C@@H]1CCC(=O)N1)S(=O)(=O)c1ccc(OC)cc1`, for which the EC50 in assay [1] stood at 37.1 nM; in assay [2] it was 72.2 nM; in assay [3] it was 44.1 nM; in assay [4], 38.5 nM; in assay [5], 64.5 nM; in assay [6], 43.9 nM.

`CCCCCN(C[C@@H](O)[C@H](Cc1ccccc1)NC(=O)O[C@H](C)CCC(C)=O)S(=O)(=O)c1ccc(OC)cc1` gave a Ki in assay [7] of 6.98 nM.

For the molecule `CC[C@H](C)CN(C[C@@H](O)[C@H](Cc1ccccc1)NC(=O)OCCNC(=O)C(F)(F)F)S(=O)(=O)c1ccc2ncsc2c1`, the Ki in assay [7] stood at 9.13 nM.

`CCCCCN(C[C@@H](O)[C@H](Cc1ccccc1)NC(=O)OC[C@@H](C)C(=O)OC)S(=O)(=O)c1ccc2ncsc2c1` displayed a Ki in assay [7] of 3.34 nM.

`CC[C@H](C)CN(C[C@@H](O)[C@H](Cc1ccccc1)NC(=O)OC[C@@H]1CCC(=O)N1)S(=O)(=O)c1ccc2ncsc2c1`: the EC50 in assay [1] was 21.1 nM; in assay [2], 35.6 nM; in assay [3], 13.2 nM; in assay [4], 16.4 nM; in assay [5], 25.1 nM; in assay [6], 15.5 nM.

On to `CCCCCN(C[C@@H](O)[C@H](Cc1ccccc1)NC(=O)OCCNC(=O)OC(C)(C)C)S(=O)(=O)c1ccc(OC)cc1`, for which the affinity in assay [7], expressed as Ki, was 2.95 nM. That is a single-digit nanomolar value.

Regarding `CC[C@H](C)CN(C[C@@H](O)[C@H](Cc1ccccc1)NC(=O)OCCN1CCNC1=O)S(=O)(=O)c1ccc2ncsc2c1`, the EC50 is 50.4 nM in assay [1]; 88.1 nM in assay [2]; 49.3 nM in assay [3]; 21.6 nM in assay [4]; 31.4 nM in assay [5]; 34.8 nM in assay [6].

For `CC[C@H](C)CN(C[C@@H](O)[C@H](Cc1ccccc1)NC(=O)OCCNC(=O)C(Cl)Cl)S(=O)(=O)c1ccc(OC)cc1`, the EC50 in assay [1] came out at 123 nM; in assay [2] it was 159 nM; in assay [3] it was 84.6 nM; in assay [4] it was 30.7 nM; in assay [5] it was 51.3 nM; in assay [6], 39.1 nM.

`CC[C@H](C)CN(C[C@@H](O)[C@H](Cc1ccccc1)NC(=O)OC(C)(C)C)S(=O)(=O)c1ccc2ncsc2c1` displayed a Ki in assay [7] of 0.243 nM.

The molecule `CC[C@H](C)CN(C[C@@H](O)[C@H](Cc1ccccc1)NC(=O)O[C@@H]1CCOC1=O)S(=O)(=O)c1ccc(OC)cc1` returned a Ki in assay [7] of 35.1 nM.

Take `CC(C)CN(C[C@@H](O)[C@H](Cc1ccccc1)NC(=O)O[C@H]1CO[C@H]2OCC[C@H]21)S(=O)(=O)c1ccc(N)cc1`: the EC50 in assay [1] worked out at 0.23 nM; in assay [3], 0.18 nM; in assay [4], 0.15 nM; in assay [5], 0.3 nM; in assay [6], 0.25 nM.

Turning to `CCCCCN(C[C@@H](O)[C@H](Cc1ccccc1)NC(=O)OC[C@@H]1CCC(=O)N1)S(=O)(=O)c1ccc2ncsc2c1`, the EC50 in assay [1] was 130 nM; in assay [2], 174 nM; in assay [3], 96.5 nM; in assay [4] it was 44.8 nM; in assay [5], 82.7 nM; in assay [6], 58.9 nM.

Molecule `CCCCCN(C[C@@H](O)[C@H](Cc1ccccc1)NC(=O)OCCNC(=O)C(F)(F)F)S(=O)(=O)c1ccc2ncsc2c1` returned a Ki in assay [7] of 19.7 nM.

With `CCCCCN(C[C@@H](O)[C@H](Cc1ccccc1)NC(=O)OCCNC(=O)OC(C)(C)C)S(=O)(=O)c1ccc2ncsc2c1`, the affinity in assay [7] corresponds to a Ki of 1.29 nM.

Consider `CC[C@H](C)CN(C[C@@H](O)[C@H](Cc1ccccc1)NC(=O)OCCNC(=O)OC(C)(C)C)S(=O)(=O)c1ccc2ncsc2c1`, for which the EC50 amounted to 756 nM in assay [1]; 918 nM in assay [2]; 331 nM in assay [3]; 183 nM in assay [4]; 231 nM in assay [5]; 198 nM in assay [6].

In assay [7], `CCCCCN(C[C@@H](O)[C@H](Cc1ccccc1)NC(=O)OCCN1CCOC1=O)S(=O)(=O)c1ccc2ncsc2c1` registered a Ki of 0.017 nM. In addition, the EC50 came out at 259 nM in assay [1]; 420 nM in assay [2]; 120 nM in assay [3]; 41.1 nM in assay [4]; 96.3 nM in assay [5]; 73 nM in assay [6].

With `CCCCCN(C[C@@H](O)[C@H](Cc1ccccc1)NC(=O)OCCN1CCNC1=O)S(=O)(=O)c1ccc(OC)cc1`, the affinity in assay [7], expressed as Ki, was 0.398 nM.

In assay [7], `CC[C@H](C)CN(C[C@@H](O)[C@H](Cc1ccccc1)NC(=O)OCCN1CCOC1=O)S(=O)(=O)c1ccc2ncsc2c1` came in with a Ki of 0.005 nM. The EC50 was 32.2 nM in assay [1]; 73.6 nM in assay [2]; 36.2 nM in assay [3]; 12 nM in assay [4]; 21.2 nM in assay [5]; 33.3 nM in assay [6].

In assay [7], `CC[C@H](C)CN(C[C@@H](O)[C@H](Cc1ccccc1)NC(=O)O[C@H](C)CCC(C)=O)S(=O)(=O)c1ccc(OC)cc1` returned a Ki of 0.426 nM.

Consider `CC[C@H](C)CN(C[C@@H](O)[C@H](Cc1ccccc1)NC(=O)OCCN1CCOC1=O)S(=O)(=O)c1ccc(OC)cc1`, for which the EC50 came out at 56.1 nM in assay [1]; 74.4 nM in assay [2]; 57.3 nM in assay [3]; 27.8 nM in assay [4]; 43.3 nM in assay [5]; 40.5 nM in assay [6].

For the molecule `CCCCCN(C[C@@H](O)[C@H](Cc1ccccc1)NC(=O)OC[C@@H]1CCC(=O)N1)S(=O)(=O)c1ccc(OC)cc1`, the Ki in assay [7] stood at 0.624 nM.

For the molecule `CCCCCN(C[C@@H](O)[C@H](Cc1ccccc1)NC(=O)O[C@@H]1CCOC1=O)S(=O)(=O)c1ccc2ncsc2c1`, the Ki in assay [7] was found to be 42.1 nM.

`CCCCCN(C[C@@H](O)[C@H](Cc1ccccc1)NC(=O)OCCN1CCOC1=O)S(=O)(=O)c1ccc(OC)cc1` returned a Ki in assay [7] of 0.008 nM. Moreover, the EC50 in assay [1] came to 300 nM; in assay [2] it was 265 nM; in assay [3], 158 nM; in assay [4] it was 52.4 nM; in assay [5], 126 nM; in assay [6], 77.1 nM.

Consider `CC(C)CN(C[C@@H](O)[C@H](Cc1ccccc1)NC(=O)O[C@H]1CCOC1)S(=O)(=O)c1ccc(N)cc1`, for which the EC50 in assay [1] was found to be 15.6 nM; in assay [2], 17.5 nM; in assay [3] it was 3.7 nM; in assay [4], 1.8 nM; in assay [5] it was 2.6 nM; in assay [6], 3 nM.

For the molecule `CCCCCN(C[C@@H](O)[C@H](Cc1ccccc1)NC(=O)OCCNC(=O)C(F)(F)F)S(=O)(=O)c1ccc(OC)cc1`, in assay [7], the affinity, expressed as Ki, was 31.4 nM.

The molecule `CC[C@H](C)CN(C[C@@H](O)[C@H](Cc1ccccc1)NC(=O)OCCNC(=O)C(F)(F)F)S(=O)(=O)c1ccc(OC)cc1` showed a Ki in assay [7] of 11.9 nM.

`CCCCCN(C[C@@H](O)[C@H](Cc1ccccc1)NC(=O)O[C@H](C)CCC(C)=O)S(=O)(=O)c1ccc2ncsc2c1` gave a Ki in assay [7] of 3.38 nM.
